Results as given in ChEMBL document CHEMBL4373657, “Derivatives of a new heterocyclic system - pyrano[3,4-c][1,2,4]triazolo[4,3-a]pyridines: synthesis, docking analysis and neurotropic activity” (Medchemcomm, 2019).
Activity calls are given as the source filed them. The calls are words filed in the database; no cut-off is given here.

Assays:
Mus musculus [1] = experiment: Sedative activity in mouse assessed as time spent in center at 2 mg/kg, ip measured for 5 mins by elevated plus maze test (reference value: 21.8 secs); assay type: functional
Method in brief: (§1)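 Mice placed at the junction of a raised cruciform maze (two open, two closed opposed arms) facing an open arm. Entries into and time spent in each arm and the centre recorded for 5 min by video tracking and an observer. Compound given i.p. beforehand; controls given emulsifier; P ≤ 0.05.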

Mus musculus [2] = experiment: Antidepressant activity in mouse assessed as latent period of first immobilization at 2 mg/kg, ip measured for 6 mins by forced swimming test (reference value: 92 secs); assay type: functional
Method in brief: (§2)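 Mice swum in a glass cylinder (height 22 cm, diameter 14 cm) one-third filled with water, under natural light. Latency to first immobility, total immobility and total active swimming recorded over 6 min after i.p. dosing; controls given emulsifier.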

Rattus norvegicus [3] = experiment: Antianxiety activity in Wistar rat assessed as increase in number of sniffing cell examinations at 2 mg/kg, ip measured for 5 mins by open field test; assay type: functional, organism-based
Method in brief: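 Male Wistar rats (120–140 g), 8 per group, dosed i.p. as suspension in carboxymethylcellulose with Tween-80; controls given emulsifier. Horizontal movements, rearings and sniffing of cells counted over 5 min in daylight with natural light.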

Mus musculus [4] = experiment: Antianxiety activity in mouse assessed as time spent in closed arms at 2 mg/kg, ip measured for 5 mins by elevated plus maze test (reference value: 278.2 secs); assay type: functional; method in brief: as §1
Mus musculus [5] = experiment: Antidepressant activity in mouse assessed as total time of active swimming at 2 mg/kg, ip measured for 6 mins by forced swimming test (reference value: 282 secs); assay type: functional; method in brief: as §2
Mus musculus [6] = experiment: Anticonvulsant activity in ip dosed mouse assessed as reduction in PTZ-induced clonic seizures administered 45 mins before PTZ stimulation; assay type: functional
Method in brief: (§3)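 Outbred mice (18–22 g), 8 per dose. Compounds given i.p. at 10–100 mg kg–1 as a carboxymethylcellulose/Tween-80 suspension, 45 min before s.c. pentylenetetrazole 90 mg kg–1; controls received emulsifier. Endpoint was prevention of clonic seizures. ED50 was derived by Litchfield–Wilcoxon probit analysis.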

[7] = Neurotoxicity in ip dosed mouse assessed as maximum tolerated dose by rotarod test; assay type: toxicity, organism-based; settings: in vivo
Method in brief: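 Mice given compounds i.p. at […] to 1800 mg/kg to establish the maximal tolerated dose.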

Mus musculus [8] = experiment: Antidepressant activity in mouse assessed as total time of immobilization at 2 mg/kg, ip measured for 6 mins by forced swimming test (reference value: 81 secs); assay type: functional; method in brief: as §2
Mus musculus [9] = experiment: Anticonvulsant activity in mouse assessed as MES-induced […] seizures at 10 to 100 mg/kg, ip administered 45 mins before electrical stimulation; assay type: functional, organism-based
Mus musculus [10] = experiment: Antianxiety activity in mouse assessed as increase in time spent in open arms at 2 mg/kg, ip measured for 5 mins by elevated plus maze test; assay type: functional; method in brief: as §1
Mus musculus [11] = experiment: Anticonvulsant activity in mouse assessed as MES-induced tonic seizures at 10 to 100 mg/kg, ip administered 45 mins before electrical stimulation; assay type: functional, organism-based
Method in brief: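 Mice, 8 per dose. Compounds given i.p. at 10, 25, 50, 75 or 100 mg kg–1 in carboxymethylcellulose/Tween-80 suspension, 45 min before maximal electroshock (50 mA, 0.2 s, 50 imp s–1); controls received emulsifier. Endpoint was prevention of the tonic-extensor phase.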

Mus musculus [12] = experiment: Sedative activity in mouse assessed as time spent in center at 50 mg/kg, ip measured for 5 mins by elevated plus maze test (reference value: 21.8 secs); assay type: functional
Mus musculus [13] = experiment: Antianxiety activity in mouse assessed as increase in time spent in open arms at 50 mg/kg, ip measured for 5 mins by elevated plus maze test; assay type: functional
Mus musculus [14] = experiment: Anticonvulsant activity in mouse assessed as proportion of animals displaying reduction in PTZ-induced clonic seizures at 50 mg/kg, ip administered 45 mins before PTZ stimulation relative to control; assay type: functional; parameters: scale not given: the % may be the effect or the level left; method in brief: as §3
Mus musculus [15] = experiment: Antidepressant activity in mouse assessed as latent period of first immobilization at 5 mg/kg, ip measured for 6 mins by forced swimming test (reference value: 92 secs); assay type: functional
Method in brief: (§4)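 Each mouse swam in a glass container (22 cm high, 14 cm diameter) one-third filled with water, under natural light. Over 6 min, latency to first immobilization, total immobilization time and total active swimming time were recorded.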

Rattus norvegicus [16] = experiment: Antianxiety activity in Wistar rat assessed as increase in number of sniffing cell examinations at 50 mg/kg, ip measured for 5 mins by open field test; assay type: functional, organism-based
Method in brief: (§5)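 Male Wistar rats (120–140 g), n = 8 per compound, control and reference. Single i.p. dose of 50 mg kg–1 as a suspension in methylcarboxycellulose with Tween-80; controls received emulsifier. Daytime, natural light. Over 5 min, horizontal movements, rearings (vertical movements) and cell sniffings were counted.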

Mus musculus [17] = experiment: Antianxiety activity in mouse assessed as time spent in closed arms at 50 mg/kg, ip measured for 5 mins by elevated plus maze test (reference value: 278.2 secs); assay type: functional
Mus musculus [18] = experiment: Anticonvulsant activity in mouse assessed as reduction in PTZ-induced clonic seizures at 25 mg/kg, ip administered 45 mins before PTZ stimulation; assay type: functional, organism-based; method in brief: as §3
Mus musculus [19] = experiment: Antidepressant activity in mouse assessed as total time of immobilization at 5 mg/kg, ip measured for 6 mins by forced swimming test (reference value: 81 secs); assay type: functional; method in brief: as §4
Rattus norvegicus [20] = experiment: Antianxiety activity in Wistar rat assessed as horizontal movement of animals at 50 mg/kg, ip measured for 5 mins by open field test; assay type: functional, organism-based; method in brief: as §5
[21] = Protection index, ratio of TD50 for neurotoxicity in ip dosed mouse to ED50 for anticonvulsant activity in ip dosed mouse; assay type: toxicity, organism-based; settings: in vivo, read-out: Ratio TD50/ED50
Rattus norvegicus [22] = experiment: Antianxiety activity in Wistar rat assessed as vertical movement of animals at 50 mg/kg, ip measured for 5 mins by open field test; assay type: functional, organism-based; method in brief: as §5
Mus musculus [23] = experiment: Antidepressant activity in mouse assessed as total time of active swimming at 5 mg/kg, ip measured for 6 mins by forced swimming test (reference value: 282 secs); assay type: functional; method in brief: as §4
[24] = Neurotoxicity in mouse assessed as motor coordination at 50 to 100 mg/kg, ip by rotarod test; assay type: toxicity, organism-based; settings: in vivo
Method in brief: (§6)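 Mice dosed i.p. at 50–100 mg kg–1; reference drugs given at effective anticonvulsant doses. Mice were placed on a corrugated rubber-coated metal rod rotating at 5 rpm, and the number staying on for 2 min was counted. TD50 was derived by Litchfield–Wilcoxon probit analysis.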

[25] = Neurotoxicity in ip dosed mouse assessed as myorelaxation measured for 2 mins by rotarod test; assay type: toxicity, organism-based; settings: in vivo
Method in brief: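 Mice were placed on a corrugated rubber-coated metal rod rotating at 5 rpm, and the number staying on for 2 min was counted. TD50 was derived by Litchfield–Wilcoxon probit analysis.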

[26] = Neurotoxicity in mouse assessed as myorelaxation at 50 to 100 mg/kg, ip measured for 2 mins by rotarod test; assay type: toxicity, organism-based; settings: in vivo; method in brief: as §6
[27] = Neurotoxicity in mouse assessed as myorelaxation at 100 to 200 mg/kg, ip measured for 2 mins by rotarod test; assay type: toxicity, organism-based; settings: in vivo
Method in brief: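 Mice placed on a rubber-coated metal rod rotating at 5 rpm, dosed i.p. Count of animals able to stay on the rod for 2 min. TD50 derived by Litchfield–Wilcoxon probit analysis. Reference drugs given at effective anticonvulsant doses.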

Mus musculus [28] = experiment: Anticonvulsant activity in mouse assessed as proportion of animals displaying reduction in PTZ-induced clonic seizures at 200 mg/kg, ip administered 45 mins before PTZ stimulation relative to control; assay type: functional; parameters: scale not given: the % may be the effect or the level left

With CN1C(=O)CN=C(c2ccccc2)c2cc(Cl)ccc21 [DIAZEPAM] the Time (Mus musculus [1]) was 42.5 s, the Time (Mus musculus [2]) was 174 s and the Activity (Rattus norvegicus [3]) was “Active”. The Time (Mus musculus [4]) was 257.5 s, the Time (Mus musculus [5]) was 336 s and the ED50 (Mus musculus [6]) was 0.5 mg/kg. For the same molecule, the MTD [7] was 200 mg/kg, the Time (Mus musculus [8]) was 24 s and the Activity (Mus musculus [9]) was “inactive”. The Time (Mus musculus [10]) was 57 s and the Activity (Mus musculus [11]) was “inactive”.
Work on Cc1ccc(Nc2c(C#N)c3c(c4nnc(SCC(=O)N(c5ccccc5)c5ccccc5)n24)COC(C)(C)C3)cc1 yielded a Time (Mus musculus [12]) of 58 s, a Time (Mus musculus [13]) of 6.2 s and an Activity (Mus musculus [14]) of 60%. The Time (Mus musculus [15]) was 129 s, the Activity (Rattus norvegicus [16]) was “Active” and the ED50 (Mus musculus [6]) was 45 mg/kg. The Time (Mus musculus [17]) was 242 s, the “anticonvulsant activity (active/inactive)” value (Mus musculus [18]) was “Active” and the MTD [7] was 1750 mg/kg. The Time (Mus musculus [19]) was 106 s, the Activity (Mus musculus [9]) was “inactive” and the Activity (Rattus norvegicus [20]) was “inactive”. The selectivity ratio [21] was 13.5, the Activity (Rattus norvegicus [22]) was “inactive” and the Time (Mus musculus [23]) was 254 s. For the same molecule, the Activity [24] was “Non-Toxic”, the TD50 at 2 min [25] was 610 mg/kg and the Activity [26] was “Non-Toxic”. For the same molecule, the Activity (Mus musculus [11]) was “inactive”.
For CCC1(C)CC(=O)NC1=O (stereo not given) [ETHOSUXIMIDE], the Activity [27] was “Non-Toxic”, the Activity (Mus musculus [28]) was 60% and the MTD [7] was 1000 mg/kg. The Activity (Mus musculus [9]) was “inactive” and the Activity (Mus musculus [11]) was “inactive”.
